From ChEMBL document CHEMBL2169747, “Synthesis and biological properties of highly sequence-specific-alkylating N-methylpyrrole-N-methylimidazole polyamide conjugates” (J Med Chem, 2012)
Active and inactive are the calls of the source. The calls are words filed in the database; no cut-off is given here.

Assays:
A549 [1] = test: Upregulation of BTG2 gene expression in human A549 cells at 21 nM after 12 hrs by microarray analysis relative to control; assay type: functional
Summary of the method: (§1)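 4 ×10^5 A549 cells seeded per 60 mm dish and treated 12 h with conjugate (21, 26, 34 or 100 nM) in medium; control medium contained 0.1% DMSO, with conjugates added as 0.1% DMSO solutions. Whole human genome (~25 000 genes) expression profiled by microarray against the DMSO control. A549 culture: RPMI-1640 with 10% heat-inactivated FBS, penicillin/streptomycin, 37 °C, 5% CO2.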

A549 [2] = test: Upregulation of HES2 gene expression in human A549 cells at 21 nM after 12 hrs by microarray analysis relative to control; assay type: functional; summary of the method: as §1
PC-3 = test: Cytotoxicity against human PC3 cells assessed as cell growth inhibition after 48 hrs by microplate reader analysis; assay type: functional, cell-based; conditions: PC-3, 48 h
Summary of the method: (§2)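 Medium was RPMI-1640 for EBC-1, A549 and DU145, and DMEM for PC-3, SK-N-SH and K562. Both media had 10% heat-inactivated FBS plus penicillin/streptomycin; cells were kept at 37 °C, 5% CO2. Cells were seeded at 5000/well and given compound from DMSO stock (final 0.1% DMSO) for 48 h. Viability was read by WST-8 colorimetry, absorbance at 450 and 600 nm, and IC50 determined.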

[3] = Cytotoxicity against human EBC1 cells assessed as cell growth inhibition after 48 hrs by microplate reader analysis; assay type: functional, cell-based; conditions: EBC-1, 48 h; summary of the method: as §2
A549 [4] = test: Upregulation of BBC3 gene expression in human A549 cells at 21 nM after 12 hrs by microarray analysis relative to control; assay type: functional
Summary of the method: (§3)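 A549 cells (RPMI-1640, 10% heat-inactivated FBS, penicillin/streptomycin, 37 °C, 5% CO2) seeded at 4 × 10^5 per 60 mm dish. Exposed 12 h to conjugate at 21, 26, 34 or 100 nM in medium with 0.1% DMSO, against 0.1% DMSO control. Whole-genome (~25 000 genes) expression profiled by microarray.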

A549 [5] = test: Downregulation of FMN2 gene expression in human A549 cells at 21 nM after 12 hrs by microarray analysis relative to control; assay type: functional
Summary of the method: (§4)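 A549 cells, 4 × 10^5 per 60 mm dish, were exposed to conjugate for 12 h in medium with 0.1% DMSO; vehicle control was 0.1% DMSO. Whole human genome (~25 000 genes) expression was profiled by microarray and expression compared with the control.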

A549 [6] = test: Downregulation of SUPT3H gene expression in human A549 cells at 21 nM after 12 hrs by microarray analysis relative to control; assay type: functional; summary of the method: as §3
A549 [7] = test: Upregulation of CDKN1A gene expression in human A549 cells at 21 nM after 12 hrs by microarray analysis relative to control; assay type: functional; summary of the method: as §1
A549 [8] = test: Downregulation of FHIT gene expression in human A549 cells at 21 nM after 12 hrs by microarray analysis relative to control; assay type: functional; summary of the method: as §4
Nucleic Acid = test: Induction of calf thymus DNA cleavage at 10 to 25 nM after 12 h by PAGE analysis; assay type: nucleic-acid assay; conditions: in the assay text read “208-bp PCR fragment DNA” for “calf thymus DNA”
Summary of the method: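 5′-Texas Red-labeled 208 bp PCR fragments alkylated in 5.0 mM sodium phosphate (pH 7.0) with 10% DMF, room temperature, 12 h. Quenched with calf thymus DNA and heated 95 °C for 5 min under neutral conditions. Recovered DNA in formamide loading dye, heated 95 °C 20 min, then run on 6% denaturing polyacrylamide gel with 6.0 M urea at 1.5 kV, 40 °C.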

A549 [9] = test: Upregulation of BTNL3 gene expression in human A549 cells at 21 nM after 12 hrs by microarray analysis relative to control; assay type: functional; summary of the method: as §1
A549 [10] = test: Upregulation of CST8 gene expression in human A549 cells at 21 nM after 12 hrs by microarray analysis relative to control; assay type: functional; summary of the method: as §1
A549 [11] = test: Downregulation of RABGAP1L gene expression in human A549 cells at 21 nM after 12 hrs by microarray analysis relative to control; assay type: functional; summary of the method: as §3
K562 = test: Cytotoxicity against human K562 cells assessed as cell growth inhibition after 48 hrs by microplate reader analysis; assay type: functional, cell-based; conditions: K562, 48 h; summary of the method: as §2
A549 [12] = test: Downregulation of Q5VY43 gene expression in human A549 cells at 21 nM after 12 hrs by microarray analysis relative to control; assay type: functional; summary of the method: as §3
A549 [13] = test: Downregulation of Q8N570_HUMAN gene expression in human A549 cells at 21 nM after 12 hrs by microarray analysis relative to control; assay type: functional; summary of the method: as §3
A549 [14] = test: Upregulation of MDM2 gene expression in human A549 cells at 21 nM after 12 hrs by microarray analysis relative to control; assay type: functional; summary of the method: as §1
A549 [15] = test: Downregulation of SLC25A21 gene expression in human A549 cells at 21 nM after 12 hrs by microarray analysis relative to control; assay type: functional; summary of the method: as §3
A549 [16] = test: Downregulation of Q8NCR4 gene expression in human A549 cells at 21 nM after 12 hrs by microarray analysis relative to control; assay type: functional; summary of the method: as §3
A549 [17] = test: Upregulation of Q6NTF7 gene expression in human A549 cells at 21 nM after 12 hrs by microarray analysis relative to control; assay type: functional; summary of the method: as §1
A549 [18] = test: Downregulation of SLC4A4 gene expression in human A549 cells at 21 nM after 12 hrs by microarray analysis relative to control; assay type: functional; summary of the method: as §3
A549 [19] = test: Downregulation of GABRA3 gene expression in human A549 cells at 21 nM after 12 hrs by microarray analysis relative to control; assay type: functional; summary of the method: as §4
A549 [20] = test: Downregulation of NP_115632.1 gene expression in human A549 cells at 21 nM after 12 hrs by microarray analysis relative to control; assay type: functional; summary of the method: as §4
SK-N-SH = test: Cytotoxicity against human SK-N-SH cells assessed as cell growth inhibition after 48 hrs by microplate reader analysis; assay type: functional, cell-based; summary of the method: as §2
A549 [21] = test: Downregulation of NP_060463.1 gene expression in human A549 cells at 21 nM after 12 hrs by microarray analysis relative to control; assay type: functional; summary of the method: as §4
A549 [22] = test: Downregulation of CPNE4 gene expression in human A549 cells at 21 nM after 12 hrs by microarray analysis relative to control; assay type: functional; summary of the method: as §4
A549 [23] = test: Downregulation of RS29_HUMAN gene expression in human A549 cells at 21 nM after 12 hrs by microarray analysis relative to control; assay type: functional; summary of the method: as §3
A549 [24] = test: Downregulation of HECW2 gene expression in human A549 cells at 21 nM after 12 hrs by microarray analysis relative to control; assay type: functional; summary of the method: as §4
A549 [25] = test: Cytotoxicity against human A549 cells assessed as cell growth inhibition after 48 hrs by microplate reader analysis; assay type: functional, cell-based; conditions: A549, 48 h; summary of the method: as §2
A549 [26] = test: Upregulation of FDXR gene expression in human A549 cells at 21 nM after 12 hrs by microarray analysis relative to control; assay type: functional; summary of the method: as §1
A549 [27] = test: Downregulation of MBD3L1 gene expression in human A549 cells at 21 nM after 12 hrs by microarray analysis relative to control; assay type: functional; summary of the method: as §4
A549 [28] = test: Downregulation of NBEA gene expression in human A549 cells at 21 nM after 12 hrs by microarray analysis relative to control; assay type: functional; summary of the method: as §4
A549 [29] = test: Downregulation of SMYD3 gene expression in human A549 cells at 21 nM after 12 hrs by microarray analysis relative to control; assay type: functional; summary of the method: as §3
A549 [30] = test: Upregulation of HCK gene expression in human A549 cells at 21 nM after 12 hrs by microarray analysis relative to control; assay type: functional; summary of the method: as §1
A549 [31] = test: Downregulation of PTPRK gene expression in human A549 cells at 21 nM after 12 hrs by microarray analysis relative to control; assay type: functional; summary of the method: as §3
DU-145 = test: Cytotoxicity against human DU145 cells assessed as cell growth inhibition after 48 hrs by microplate reader analysis; assay type: functional, cell-based; conditions: DU-145, 48 h; summary of the method: as §2
A549 [32] = test: Downregulation of ACTG gene expression in human A549 cells at 21 nM after 12 hrs by microarray analysis relative to control; assay type: functional; summary of the method: as §4

Compound: CC(=O)Nc1cc(C(=O)Nc2cn(C)c(C(=O)NCCC(=O)Nc3cn(C)c(C(=O)Nc4cc(C(=O)NCCCC(=O)Nc5cc(C(=O)Nc6cc(C(=O)Nc7cc(C(=O)Nc8ccc9[nH]c(C(=O)N%10CC(CCl)c%11c%10cc(O)c%10ccccc%11%10)cc9c8)n(C)c7)n(C)c6)n(C)c5)n(C)c4)n3)n2)n(C)c1 (racemic)
- fold change (FC) (A549 [1]): 6.7
- fold change (FC) (A549 [2]): 10.6
- IC50 (PC-3): 6.03 nM
- IC50 [3]: 33.9 nM
- fold change (FC) (A549 [4]): 5.7
- fold change (FC) (A549 [5]): 0.344
- fold change (FC) (A549 [6]): 0.268
- fold change (FC) (A549 [7]): 5.2
- fold change (FC) (A549 [8]): 0.253
- Activity (Nucleic Acid): Active
- fold change (FC) (A549 [9]): 2
- fold change (FC) (A549 [10]): 5.3
- fold change (FC) (A549 [11]): 0.132
- IC50 (K562): 7.76 nM
- fold change (FC) (A549 [12]): 0.354
- fold change (FC) (A549 [13]): 0.228
- fold change (FC) (A549 [14]): 5.4
- fold change (FC) (A549 [15]): 0.354
- fold change (FC) (A549 [16]): 0.348
- fold change (FC) (A549 [17]): 7
- fold change (FC) (A549 [18]): 0.278
- fold change (FC) (A549 [19]): 0.343
- fold change (FC) (A549 [20]): 0.154
- IC50 (SK-N-SH): 15.1 nM
- fold change (FC) (A549 [21]): 0.303
- fold change (FC) (A549 [22]): 0.314
- fold change (FC) (A549 [23]): 0.234
- fold change (FC) (A549 [24]): 0.346
- IC50 (A549 [25]): 21.4 nM
- fold change (FC) (A549 [26]): 2
- fold change (FC) (A549 [27]): 0.294
- fold change (FC) (A549 [28]): 0.274
- fold change (FC) (A549 [29]): 0.345
- fold change (FC) (A549 [30]): 4.3
- fold change (FC) (A549 [31]): 0.334
- IC50 (DU-145): 3.31 nM
- fold change (FC) (A549 [32]): 0.345
